Test results from ChEMBL document CHEMBL1641558, “A novel series of potent and selective EP(4) receptor ligands: facile modulation of agonism and antagonism” (Bioorg Med Chem Lett, 2011).

Tests used:
[1] = target: T1, Prostaglandin E2 receptor EP4 subtype (Homo sapiens, UniProt P35408); experiment: Displacement of [3H]PGE2 from human prostanoid EP4 receptor expressed in HEK293-EBNA cells after 60 mins by scintillation counting; format: cell-based
[2] = target: T1, Prostaglandin E2 receptor EP4 subtype; experiment: Antagonist activity at human prostanoid EP4 receptor expressed in HEK293 cells assessed as inhibition of PGE2-induced cAMP accumulation by scintillation proximity assay; format: functional, cell-based
Procedure, shortened: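 HEK293 cells expressing EP4 receptors. Antagonism is read as inhibition of PGE2-evoked rise in intracellular cAMP, reported as IC50. Agonism is read as cAMP elevation in the same cells without PGE2, reported as EC50.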

Homo sapiens [3] = species: Homo sapiens; experiment: Selectivity ratio of Ki for human prostanoid EP2 receptor to Ki for human prostanoid EP4
Homo sapiens [4] = species: Homo sapiens; experiment: Selectivity ratio of Ki for human prostanoid DP receptor to Ki for human prostanoid EP4
Homo sapiens [5] = species: Homo sapiens; experiment: Selectivity ratio of Ki for human prostanoid EP1 receptor to Ki for human prostanoid EP4
Homo sapiens [6] = species: Homo sapiens; experiment: Selectivity ratio of Ki for human prostanoid EP3 receptor to Ki for human prostanoid EP4
Homo sapiens [7] = species: Homo sapiens; experiment: Selectivity ratio of Ki for human prostanoid FP receptor to Ki for human prostanoid EP4
Homo sapiens [8] = species: Homo sapiens; experiment: Selectivity ratio of Ki for human prostanoid IP receptor to Ki for human prostanoid EP4
Homo sapiens [9] = species: Homo sapiens; experiment: Selectivity ratio of Ki for human prostanoid TP receptor to Ki for human prostanoid EP4
[10] = Half life in rat at 20 mg/kg, po and 5 mg/kg, iv; format: ADME, organism-based; details: in vivo
Procedure, shortened: (§1)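 Rat pharmacokinetics with potassium salts, given 20 mg/kg orally in 0.5% methocel and 5 mg/kg intravenously in 60% PEG 200. Half-life, oral bioavailability and clearance derived from these dosings.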

[11] = Bioavailability in rat at 20 mg/kg, po and 5 mg/kg, iv; format: ADME, organism-based; details: in vivo; procedure, shortened: as §1
[12] = Clearance in rat at 20 mg/kg, po and 5 mg/kg, iv; format: ADME, organism-based; details: in vivo; procedure, shortened: as §1

T1 sequence (P35408 whole entry): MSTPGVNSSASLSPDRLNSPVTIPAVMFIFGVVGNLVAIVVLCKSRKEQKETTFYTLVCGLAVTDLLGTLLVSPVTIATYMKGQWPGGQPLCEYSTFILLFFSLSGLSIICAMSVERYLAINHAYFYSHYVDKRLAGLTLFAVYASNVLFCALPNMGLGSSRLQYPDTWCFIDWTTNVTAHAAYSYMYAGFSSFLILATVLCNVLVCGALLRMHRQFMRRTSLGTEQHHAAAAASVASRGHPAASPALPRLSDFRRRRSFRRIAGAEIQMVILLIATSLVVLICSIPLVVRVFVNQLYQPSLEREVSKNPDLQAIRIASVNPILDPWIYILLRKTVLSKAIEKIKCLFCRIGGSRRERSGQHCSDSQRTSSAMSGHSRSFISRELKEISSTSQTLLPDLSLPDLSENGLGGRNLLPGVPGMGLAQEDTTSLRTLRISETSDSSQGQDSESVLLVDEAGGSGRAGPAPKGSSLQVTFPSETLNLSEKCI

C[C@H](NC(=O)c1cccc2c1N(Cc1ccc(Cl)cc1Br)CC2)c1ccc(C(=O)O)cc1
Ki [1]: 2.3 nM | IC50 [2]: 8.3 nM | Ratio Ki (Homo sapiens [3]): > 1000 | Ratio Ki (Homo sapiens [4]): 114 | Ratio Ki (Homo sapiens [5]): > 1000 | Ratio Ki (Homo sapiens [6]): > 1000 | Ratio Ki (Homo sapiens [7]): > 1000 | Ratio Ki (Homo sapiens [8]): > 1000 | Ratio Ki (Homo sapiens [9]): > 1000

C[C@H](NC(=O)c1cccc2c1N(Cc1ccc(Cl)c(Cl)c1)CC2)c1ccc(C(=O)O)cc1
Ki [1]: 0.34 nM | IC50 [2]: 1.1 nM | Ratio Ki (Homo sapiens [3]): 338 | Ratio Ki (Homo sapiens [4]): 241 | Ratio Ki (Homo sapiens [5]): > 1000 | Ratio Ki (Homo sapiens [6]): > 1000 | Ratio Ki (Homo sapiens [7]): > 1000 | Ratio Ki (Homo sapiens [8]): > 1000 | Ratio Ki (Homo sapiens [9]): > 1000 | half-life [10]: 4.8 h | bioavailability [11]: 73% | clearance [12]: 12 mL/min/kg

C[C@H](NC(=O)c1cccc2c1N(Cc1ccc(C(F)(F)F)cc1)CC2)c1ccc(-c2nnn[nH]2)cc1
Ki [1]: 1 nM | IC50 [2]: 3.5 nM | half-life [10]: 2.6 h | bioavailability [11]: 54% | clearance [12]: 28 mL/min/kg

C[C@H](NC(=O)c1cc(Cl)cc2c1N(Cc1ccc(C(F)(F)F)cc1)CC2)c1ccc(C(=O)O)cc1
Ki [1]: 0.4 nM | IC50 [2]: 2.2 nM | Ratio Ki (Homo sapiens [3]): 647 | Ratio Ki (Homo sapiens [4]): 670 | Ratio Ki (Homo sapiens [5]): > 1000 | Ratio Ki (Homo sapiens [6]): > 1000 | Ratio Ki (Homo sapiens [7]): > 1000 | Ratio Ki (Homo sapiens [8]): > 1000 | Ratio Ki (Homo sapiens [9]): > 1000

C[C@H](NC(=O)c1cc(C(F)(F)F)cc2c1N(Cc1ccc(C(F)(F)F)cc1)CC2)c1ccc(C(=O)O)cc1
Ki [1]: 0.66 nM | IC50 [2]: 3 nM | Ratio Ki (Homo sapiens [3]): 153 | Ratio Ki (Homo sapiens [4]): 504 | Ratio Ki (Homo sapiens [5]): > 1000 | Ratio Ki (Homo sapiens [6]): > 1000 | Ratio Ki (Homo sapiens [7]): > 1000 | Ratio Ki (Homo sapiens [8]): > 1000 | Ratio Ki (Homo sapiens [9]): > 1000

C[C@H](NC(=O)c1cccc2c1N(Cc1ccc(C(N)=O)cc1)CC2)c1ccc(C(=O)O)cc1
Ki [1]: 30 nM | IC50 [2]: 73 nM | Ratio Ki (Homo sapiens [3]): > 1000 | Ratio Ki (Homo sapiens [4]): > 1000 | Ratio Ki (Homo sapiens [5]): > 1000 | Ratio Ki (Homo sapiens [6]): > 1000 | Ratio Ki (Homo sapiens [7]): > 1000 | Ratio Ki (Homo sapiens [8]): > 1000 | Ratio Ki (Homo sapiens [9]): > 1000

C[C@H](NC(=O)c1cccc2c1N(Cc1cccnc1)CC2)c1ccc(C(=O)O)cc1
Ki [1]: 76 nM | IC50 [2]: 258 nM | Ratio Ki (Homo sapiens [3]): > 127 | Ratio Ki (Homo sapiens [4]): > 50 | Ratio Ki (Homo sapiens [5]): > 1000 | Ratio Ki (Homo sapiens [6]): > 1000 | Ratio Ki (Homo sapiens [7]): > 1000 | Ratio Ki (Homo sapiens [8]): > 1000 | Ratio Ki (Homo sapiens [9]): > 1000

C[C@H](NC(=O)c1cccc2c1N(Cc1cccc(C(N)=O)c1)CC2)c1ccc(C(=O)O)cc1
Ki [1]: 30 nM | IC50 [2]: 72 nM | Ratio Ki (Homo sapiens [3]): 582 | Ratio Ki (Homo sapiens [4]): 461 | Ratio Ki (Homo sapiens [5]): > 1000 | Ratio Ki (Homo sapiens [6]): > 1000 | Ratio Ki (Homo sapiens [7]): > 1000 | Ratio Ki (Homo sapiens [8]): > 1000 | Ratio Ki (Homo sapiens [9]): > 1000

C[C@H](NC(=O)c1cccc2c1N(Cc1ccc(C(=O)O)cc1)CC2)c1ccc(C(=O)O)cc1
Ki [1]: 54 nM | Ratio Ki (Homo sapiens [3]): > 179 | Ratio Ki (Homo sapiens [4]): > 73 | Ratio Ki (Homo sapiens [5]): > 1000 | Ratio Ki (Homo sapiens [6]): > 1000 | Ratio Ki (Homo sapiens [7]): > 1000 | Ratio Ki (Homo sapiens [8]): > 1000 | Ratio Ki (Homo sapiens [9]): > 1000

Cc1ccc(CN2CCc3cccc(C(=O)N[C@@H](C)c4ccc(C(=O)O)cc4)c32)cc1
Ki [1]: 0.78 nM | IC50 [2]: 5.8 nM | Ratio Ki (Homo sapiens [3]): > 1000 | Ratio Ki (Homo sapiens [4]): > 1000 | Ratio Ki (Homo sapiens [5]): > 1000 | Ratio Ki (Homo sapiens [6]): > 1000 | Ratio Ki (Homo sapiens [7]): > 1000 | Ratio Ki (Homo sapiens [8]): > 1000 | Ratio Ki (Homo sapiens [9]): > 1000

C[C@H](NC(=O)c1cc(F)cc2c1N(Cc1ccc(C(F)(F)F)cc1)CC2)c1ccc(C(=O)O)cc1
Ki [1]: 0.37 nM | IC50 [2]: 2.1 nM | Ratio Ki (Homo sapiens [3]): > 1000 | Ratio Ki (Homo sapiens [4]): > 1000 | Ratio Ki (Homo sapiens [5]): > 1000 | Ratio Ki (Homo sapiens [6]): > 1000 | Ratio Ki (Homo sapiens [7]): > 1000 | Ratio Ki (Homo sapiens [8]): > 1000 | Ratio Ki (Homo sapiens [9]): > 1000

C[C@H](NC(=O)c1cccc2c1N(Cc1ccc(C(F)(F)F)cc1Br)CC2)c1ccc(C(=O)O)cc1
Ki [1]: 6.7 nM | IC50 [2]: 4.7 nM | Ratio Ki (Homo sapiens [3]): 795 | Ratio Ki (Homo sapiens [4]): 88 | Ratio Ki (Homo sapiens [5]): > 1000 | Ratio Ki (Homo sapiens [6]): > 1000 | Ratio Ki (Homo sapiens [7]): > 1000 | Ratio Ki (Homo sapiens [8]): > 1000 | Ratio Ki (Homo sapiens [9]): > 1000

C[C@H](NC(=O)c1cccc2c1N(Cc1ccc(OC(F)(F)F)cc1)CC2)c1ccc(C(=O)O)cc1
Ki [1]: 1.5 nM | IC50 [2]: 2.8 nM | Ratio Ki (Homo sapiens [3]): 687 | Ratio Ki (Homo sapiens [4]): 880 | Ratio Ki (Homo sapiens [5]): > 1000 | Ratio Ki (Homo sapiens [6]): > 1000 | Ratio Ki (Homo sapiens [7]): > 1000 | Ratio Ki (Homo sapiens [8]): > 1000 | Ratio Ki (Homo sapiens [9]): > 1000

C[C@H](NC(=O)c1cccc2c1N(Cc1ccc(C#N)cc1)CC2)c1ccc(C(=O)O)cc1
Ki [1]: 3.1 nM | IC50 [2]: 7.3 nM | Ratio Ki (Homo sapiens [3]): 603 | Ratio Ki (Homo sapiens [4]): 916 | Ratio Ki (Homo sapiens [5]): > 1000 | Ratio Ki (Homo sapiens [6]): > 1000 | Ratio Ki (Homo sapiens [7]): > 1000 | Ratio Ki (Homo sapiens [8]): > 1000 | Ratio Ki (Homo sapiens [9]): > 1000

C[C@H](NC(=O)c1cccc2c1N(Cc1ccc(-c3ccccc3)cc1)CC2)c1ccc(C(=O)O)cc1
Ki [1]: 0.28 nM | IC50 [2]: 1.3 nM | Ratio Ki (Homo sapiens [3]): 139 | Ratio Ki (Homo sapiens [4]): 57 | Ratio Ki (Homo sapiens [5]): > 1000 | Ratio Ki (Homo sapiens [6]): > 1000 | Ratio Ki (Homo sapiens [7]): > 1000 | Ratio Ki (Homo sapiens [8]): > 1000 | Ratio Ki (Homo sapiens [9]): > 1000

C[C@H](NC(=O)c1cccc2c1N(Cc1ccc(C(C)(C)C)cc1)CC2)c1ccc(C(=O)O)cc1
Ki [1]: 14 nM | IC50 [2]: 114 nM | Ratio Ki (Homo sapiens [3]): > 692 | Ratio Ki (Homo sapiens [4]): > 281 | Ratio Ki (Homo sapiens [5]): > 1000 | Ratio Ki (Homo sapiens [6]): > 1000 | Ratio Ki (Homo sapiens [7]): > 1000 | Ratio Ki (Homo sapiens [8]): > 1000 | Ratio Ki (Homo sapiens [9]): > 1000

C[C@H](NC(=O)c1cccc2ccn(Cc3cccc(Cl)c3)c12)c1ccc(C(=O)O)cc1
IC50 [2]: 6 nM | Ratio Ki (Homo sapiens [3]): > 1000 | Ratio Ki (Homo sapiens [4]): 16 | Ratio Ki (Homo sapiens [5]): > 1000 | Ratio Ki (Homo sapiens [6]): > 1000 | Ratio Ki (Homo sapiens [7]): > 1000 | Ratio Ki (Homo sapiens [8]): > 1000 | Ratio Ki (Homo sapiens [9]): > 1000

C[C@H](NC(=O)c1cccc2c1N(Cc1ccc(C(F)(F)F)cc1)CC2)c1ccc(-c2nn[nH]n2)cc1
Ratio Ki (Homo sapiens [3]): > 1000 | Ratio Ki (Homo sapiens [4]): > 1000 | Ratio Ki (Homo sapiens [5]): > 1000 | Ratio Ki (Homo sapiens [6]): > 1000 | Ratio Ki (Homo sapiens [7]): > 1000 | Ratio Ki (Homo sapiens [8]): > 1000 | Ratio Ki (Homo sapiens [9]): > 1000

C[C@H](NC(=O)c1cccc2c1N(Cc1ccc(F)cc1)CC2)c1ccc(C(=O)O)cc1
Ki [1]: 1.8 nM | IC50 [2]: 6.2 nM | Ratio Ki (Homo sapiens [3]): 488 | Ratio Ki (Homo sapiens [4]): 907 | Ratio Ki (Homo sapiens [5]): > 1000 | Ratio Ki (Homo sapiens [6]): > 1000 | Ratio Ki (Homo sapiens [7]): > 1000 | Ratio Ki (Homo sapiens [8]): > 1000 | Ratio Ki (Homo sapiens [9]): > 1000

C[C@H](NC(=O)c1cccc2c1N(Cc1cccc(C#N)c1)CC2)c1ccc(C(=O)O)cc1
Ki [1]: 7.5 nM | IC50 [2]: 212 nM | Ratio Ki (Homo sapiens [3]): 582 | Ratio Ki (Homo sapiens [4]): > 1000 | Ratio Ki (Homo sapiens [5]): > 1000 | Ratio Ki (Homo sapiens [6]): > 1000 | Ratio Ki (Homo sapiens [7]): > 1000 | Ratio Ki (Homo sapiens [8]): > 1000 | Ratio Ki (Homo sapiens [9]): > 1000
